Experiments:
Liver microsome = test: Drug metabolism in Sprague-Dawley rat liver microsomes assessed as N'-glucuronide-triclocarban formation incubated for 5 mins prior to UDPGA addition measured after 5 to 30 mins by LC-UV analysis; assay type: ADME
Procedure, shortened: (§1)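 Microsomes or UGT Supersomes (5 µg protein) were held 15 min on ice with alamethicin in 100 mM potassium phosphate pH 7.4. TCC was added at 10 µM (2% DMSO) with 10 mM MgCl2 and 10 mM saccharolactone, pre-warmed 5 min at 37 °C, then started with UDPGA. Samples at 5, 10, 15 and 30 min were quenched in ACN. Product was read by LC-UV at 265 nm; rate came from regression over time, three incubations.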

[1] = Inhibition of human recombinant soluble epoxide hydrolase using CMNPC as substrate
[2] = Drug excretion in Swiss webster mouse urine assessed as 6-O-glucuronide-triclocarban formation at 5 mg/kg, po by LC-MS analysis; assay type: ADME, organism-based; parameters: dose 5 mg/kg, route oral; conditions: in vivo
Procedure, shortened: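 Mice were housed two per metabolic cage, with blank urine collected over the 24 h before dosing. TCC was given by oral gavage as a 1 mg/mL solution in 20/80 DMSO/PEG400 (v/v) at 5 mg/kg. Urine was collected at 0-24 h and 24-48 h and analysed by online LC-MS. Values are the mean of two independent experiments.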

[3] = target: T1, UDP-glucuronosyltransferase 1A1 (Homo sapiens, UniProt P22309); test: Drug metabolism assessed as human UGT1A1-mediated N'-glucuronide-triclocarban formation expressed in baculovirus infected insect sf9 cells incubated for 5 mins prior to UDPGA addition measured after 5 to 30 mins by LC-UV analysis; assay type: ADME; procedure, shortened: as §1
T1 sequence (P22309 whole entry): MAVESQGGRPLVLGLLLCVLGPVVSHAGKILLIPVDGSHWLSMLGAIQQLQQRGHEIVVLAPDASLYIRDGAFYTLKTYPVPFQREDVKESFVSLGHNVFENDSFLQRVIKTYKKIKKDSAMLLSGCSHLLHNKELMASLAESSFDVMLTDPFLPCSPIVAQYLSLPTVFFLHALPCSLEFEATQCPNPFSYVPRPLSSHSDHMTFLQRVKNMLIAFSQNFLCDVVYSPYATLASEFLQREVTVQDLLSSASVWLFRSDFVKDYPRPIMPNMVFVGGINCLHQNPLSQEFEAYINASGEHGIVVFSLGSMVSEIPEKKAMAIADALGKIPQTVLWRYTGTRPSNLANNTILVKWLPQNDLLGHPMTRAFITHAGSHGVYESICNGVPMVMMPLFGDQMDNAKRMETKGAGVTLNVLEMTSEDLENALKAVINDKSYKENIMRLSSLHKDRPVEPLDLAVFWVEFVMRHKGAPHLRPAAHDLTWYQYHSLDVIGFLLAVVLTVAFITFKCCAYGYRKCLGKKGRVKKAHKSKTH

[4] = target: T2, UDP-glucuronosyltransferase 1A9 (Homo sapiens, UniProt O60656); test: Drug metabolism assessed as human UGT1A9-mediated N-glucuronide-triclocarban formation expressed in baculovirus infected insect sf9 cells incubated for 5 mins prior to UDPGA addition measured after 5 to 30 mins by LC-UV analysis; assay type: ADME; procedure, shortened: as §1
T2 sequence (O60656 whole entry): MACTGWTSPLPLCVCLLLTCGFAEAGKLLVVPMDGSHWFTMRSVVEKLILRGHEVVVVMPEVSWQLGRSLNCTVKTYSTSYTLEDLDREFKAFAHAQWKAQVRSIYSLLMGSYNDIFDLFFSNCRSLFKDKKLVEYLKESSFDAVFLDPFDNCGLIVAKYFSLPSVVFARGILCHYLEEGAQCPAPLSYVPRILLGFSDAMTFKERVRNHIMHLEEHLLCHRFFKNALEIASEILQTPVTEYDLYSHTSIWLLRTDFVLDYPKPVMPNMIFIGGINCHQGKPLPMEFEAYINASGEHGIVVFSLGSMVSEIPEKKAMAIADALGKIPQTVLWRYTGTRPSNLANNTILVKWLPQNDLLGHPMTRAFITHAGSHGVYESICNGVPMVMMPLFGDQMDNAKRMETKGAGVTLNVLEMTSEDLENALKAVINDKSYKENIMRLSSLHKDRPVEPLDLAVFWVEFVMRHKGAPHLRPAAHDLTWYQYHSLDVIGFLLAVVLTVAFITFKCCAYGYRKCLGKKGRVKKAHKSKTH

[5] = Drug metabolism in human intestine microsomes assessed as N'-glucuronide-triclocarban formation incubated for 5 mins prior to UDPGA addition measured after 5 to 30 mins by LC-UV analysis; assay type: ADME; procedure, shortened: as §1
[6] = target: T3, UDP-glucuronosyltransferase 1A6 (Homo sapiens, UniProt P19224); test: Drug metabolism assessed as human UGT1A6-mediated N'-glucuronide-triclocarban formation expressed in baculovirus infected insect sf9 cells incubated for 5 mins prior to UDPGA addition measured after 5 to 30 mins by LC-UV analysis; assay type: ADME; procedure, shortened: as §1
T3 sequence (P19224 whole entry): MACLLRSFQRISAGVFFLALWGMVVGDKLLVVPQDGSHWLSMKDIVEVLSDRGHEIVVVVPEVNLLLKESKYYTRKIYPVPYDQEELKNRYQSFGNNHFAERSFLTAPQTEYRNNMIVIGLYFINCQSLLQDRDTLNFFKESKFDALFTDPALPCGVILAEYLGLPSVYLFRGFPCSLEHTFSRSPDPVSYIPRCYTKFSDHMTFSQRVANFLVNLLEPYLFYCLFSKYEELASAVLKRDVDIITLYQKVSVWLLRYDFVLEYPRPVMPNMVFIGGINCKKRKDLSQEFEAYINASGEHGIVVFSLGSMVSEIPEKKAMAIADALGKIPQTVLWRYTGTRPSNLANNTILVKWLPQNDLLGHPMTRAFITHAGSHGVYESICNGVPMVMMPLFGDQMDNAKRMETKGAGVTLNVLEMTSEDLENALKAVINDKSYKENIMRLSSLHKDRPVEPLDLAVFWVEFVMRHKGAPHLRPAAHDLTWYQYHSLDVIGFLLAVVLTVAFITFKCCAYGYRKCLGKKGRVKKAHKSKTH

[7] = target: T4, UDP-glucuronosyltransferase 2B15 (Homo sapiens, UniProt P54855); test: Drug metabolism assessed as human UGT2B15-mediated N'-glucuronide-triclocarban formation expressed in baculovirus infected insect sf9 cells incubated for 5 mins prior to UDPGA addition measured after 5 to 30 mins by LC-UV analysis; assay type: ADME; procedure, shortened: as §1
T4 sequence (P54855 whole entry): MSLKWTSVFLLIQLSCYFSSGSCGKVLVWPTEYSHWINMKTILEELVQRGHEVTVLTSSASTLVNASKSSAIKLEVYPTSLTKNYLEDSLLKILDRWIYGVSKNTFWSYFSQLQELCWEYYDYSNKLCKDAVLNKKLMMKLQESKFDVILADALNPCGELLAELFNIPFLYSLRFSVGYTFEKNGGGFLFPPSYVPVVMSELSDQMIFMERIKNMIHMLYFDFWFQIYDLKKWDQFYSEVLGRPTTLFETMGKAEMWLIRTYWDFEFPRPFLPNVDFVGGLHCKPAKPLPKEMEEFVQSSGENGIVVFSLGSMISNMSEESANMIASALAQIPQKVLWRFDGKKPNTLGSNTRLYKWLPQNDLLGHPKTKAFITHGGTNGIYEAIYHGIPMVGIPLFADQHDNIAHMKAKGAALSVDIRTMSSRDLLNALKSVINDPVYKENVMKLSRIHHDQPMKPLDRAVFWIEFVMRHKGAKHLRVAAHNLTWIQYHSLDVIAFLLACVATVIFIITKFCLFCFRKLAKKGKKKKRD

Compound: O=C(Nc1ccc(Cl)cc1)Nc1ccc(Cl)c(Cl)c1 [TRICLOCARBAN]
- Drug metabolism (Liver microsome): metabolite_not_detected
- IC50 [1]: 24 nM
- Drug excretion [2]: metabolite_detected
- Drug metabolism [3]: metabolite_not_detected
- Drug metabolism [4]: metabolite_not_detected
- Drug metabolism [5]: metabolite_not_detected
- Drug metabolism [6]: metabolite_not_detected
- Drug metabolism [7]: metabolite_not_detected

From ChEMBL document CHEMBL3525967, “In vitro glucuronidation of the antibacterial triclocarban and its oxidative metabolites” (Drug Metab Dispos, 2012)
